# GSTO1 inh: GSTO1 inhibition, counter-screen for RBBP9 inhibitors; inhibition, % at 5.96 µM; recombinant GSTO1, activity-based probe fluorescence polarization; P78417; hit rate 1.1% among 300,000;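 active means inhibition above the campaign mean inhibition plus 3 SD, cut at about 35% in these data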
# Fam108B inh: Fam108B inhibition, counter-screen for RBBP9 inhibitors. recombinant Fam108B, FP-Rh probe fluorescence polarization. inhibition, % at 9.51 µM. hit rate 0.33% among 300,000. AID 1947;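 active means inhibition above the screen mean inhibition plus 3 SD, computed separately per campaign, cut at about 18% in these data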;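 further: inhibitors lower polarization as less probe binds the enzyme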
# PME-1 primary: blocks human protein phosphatase methylesterase 1. Q9Y570. recombinant PME-1, FP-Rh probe fluorescence polarization. inhibition, % at 5.9 µM. hit rate 0.53% among 320,000. AID 2130;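 active means inhibition above the campaign mean of all compounds plus 3 SD, cut at about 26% in these data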;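 further: competitive labeling of PME-1 active site by serine hydrolase directed probe; inhibitors block probe labeling so polarization falls and inhibition rises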
# PRMT1 inh: inhibitors of human PRMT1; hit rate 1.3% among 370,000; Q99873; recombinant PRMT1, activity-based probe fluorescence polarization; inhibition, % at 2.79 µM;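 active means inhibition above about 21% made by adding two undisclosed values, limit read from the data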
# Target sequence (Q99873 whole entry, looked up): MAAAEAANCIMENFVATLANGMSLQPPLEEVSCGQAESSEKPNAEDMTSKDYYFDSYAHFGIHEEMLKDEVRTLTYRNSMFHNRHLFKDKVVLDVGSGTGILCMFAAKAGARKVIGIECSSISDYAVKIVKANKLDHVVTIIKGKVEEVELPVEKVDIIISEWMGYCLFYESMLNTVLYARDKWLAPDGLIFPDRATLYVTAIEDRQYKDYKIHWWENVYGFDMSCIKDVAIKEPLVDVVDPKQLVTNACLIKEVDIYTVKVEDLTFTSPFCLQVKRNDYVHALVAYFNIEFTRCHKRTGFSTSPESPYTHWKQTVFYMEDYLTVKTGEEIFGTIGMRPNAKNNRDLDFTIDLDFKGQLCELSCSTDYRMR
# PAD4 FP inh: inhibitors of human PAD4. Q9UM07. AID 485272. hit rate 0.41% among 330,000. recombinant PAD4, RCA probe fluorescence polarization. inhibition, % at 6.36 µM;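 active means percent inhibition above a cutoff equal to the mean of all tested compounds plus 3 SD, cut at about 15% in these data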
# RBBP9 inhibitor: inhibitors of human serine hydrolase RBBP9. recombinant RBBP9, FP-Rh probe fluorescence polarization. inhibition, % at 7.94 µM. hit rate 0.2% among 220,000;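 active means inhibition above the campaign mean of all tested compounds plus 3 SD, cut at about 14% in these data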
# Target sequence (O75884 whole entry, looked up): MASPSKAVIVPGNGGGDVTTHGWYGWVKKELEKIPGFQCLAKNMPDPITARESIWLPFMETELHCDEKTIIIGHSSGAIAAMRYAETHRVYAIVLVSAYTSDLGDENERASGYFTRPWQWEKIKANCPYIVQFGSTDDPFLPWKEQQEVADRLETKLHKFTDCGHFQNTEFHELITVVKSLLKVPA
#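 Measured by: FP readout at 525/598 nm; material: recombinant human RBBP9; also added: Serine-hydrolase probe FP-Rh, 375 nM pre-mixing; medium: Tris buffer pH 8.0, NaCl, Pluronic; replication: one well per compound; doses: one concentration, 7.94 µM nominal, 0.794% DMSO; timing: preincubation 30 min plus labeling 45 min at 25 °C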
# PRMT1 inh conf: PRMT1 (human) inhibition, FP confirmation. shares compounds with PRMT1 inh. recombinant His-PRMT1, activity-based probe fluorescence polarization. inhibition, % at 2.79 µM. hit rate 42% among 3,300. AID 687036;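 active means mean inhibition across replicates above the hit cutoff derived for the earlier primary screen, cut at about 22% in these data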
# Numbers stand for hits; – = inactive; · = no result shown; ! = not confirmed by another sample. The list is not random: actives were taken first. Their share in the collection is about 2.3%.
SMILES,GSTO1 inh,Fam108B inh,PME-1 primary,PRMT1 inh,PAD4 FP inh,RBBP9 inhibitor,PRMT1 inh conf
CCN(CC)CCN=Cc1c(O)n(CCc2ccccc2)c(=O)[nH]c1=O,–,–,–,–,–,–,·
Cc1cccc(N2C(=O)NC(=O)/C(=C\c3ccc4c(c3)CCCN4Cc3ccccc3)C2=O)c1,–,–,–,–,–,–,·
O=C(COc1ccccc1Cl)N1CCCC(N2CCN(c3ccc(F)cc3)CC2)C1 (configuration not stated),–,–,–,–,–,·,·
O=C1NC(=O)C(=Cc2ccc(SC3CCCCC3)o2)C(=O)N1,–,–,–,26.4,–,–,–
NS(=O)(=O)c1ccc(-c2ccc(C=C3C(=O)NC(=S)NC3=O)o2)cc1,–,–,–,46.9,–,·,67.6
CCc1ccc(OCCCN=C(C)c2c(O)n(C)c(=O)n(C)c2=O)cc1,–,–,–,–,–,–,·
Cc1ccccc1N1CCN(Cc2ccc3c(c2)OCO3)CC1,–,–,–,–,–,·,·
CCOc1cccc(=NC2CCCCC2)c2c(C)n(C)c(C)c12,–,–,–,46.7,–,–,–
CCOC(=O)CSCCOc1ccc(C=C2C(=O)NC(=O)NC2=O)cc1OC,–,–,–,–,–,–,·
COc1ccc(C(C)=O)cc1Cc1c(O)[nH]c(=S)[nH]c1=O,–,–,–,28.0,–,·,–
CCc1ccc(/C=C(/C#N)C(N)=S)cc1,–,–,–,30.3,–,–,–
NC(=O)CN1C2CCC1CC(NC(=O)C1CC1)C2 (configuration not stated),–,–,–,–,–,–,·
Cc1cccc(N2C(=O)NC(=O)/C(=C/c3cc4c(cc3[N+](=O)[O-])OCO4)C2=O)c1,–,–,45.5,28.3,–,–,55.2
Cc1ccc(Oc2cc(NN3CCCCC3)c([N+](=O)[O-])cc2[N+](=O)[O-])c([N+](=O)[O-])c1,–,–,–,–,–,·,·
O=[N+]([O-])c1ccc(N2CCOCC2)c2c1no[n+]2[O-],·,·,·,26.7,·,·,–
Cn1c(O)c(C=Nc2ccc(Br)cc2)c(=O)n(C)c1=O,–,–,–,–,–,·,·
COC(=O)COc1ccc(/C=C2\C(=O)NC(=S)N(c3ccc(C)cc3)C2=O)cc1OC,–,–,–,31.6,–,·,27.0
C=CCNC(=O)c1c(N)n(Cc2ccco2)c2nc3ccccc3nc12,–,–,–,25.4,–,–,–
COc1cc(N2CCOCC2)ccc1/C=C1\C(=O)NC(=O)N(C2CCCCC2)C1=O,–,–,–,25.7,–,–,–
CC1(C)C2([N+](=O)[O-])CN3CC1([N+](=O)[O-])CN(C2)C3c1cccnc1 (configuration not stated),–,–,–,–,–,–,·
O=c1c(/C=N/N2CCOCC2)c(O)n(-c2ccccc2)c(=S)n1-c1ccccc1,–,–,–,–,–,–,·
CC(=O)Nc1ccccc1C(=O)OCc1ccc(F)cc1,–,–,–,–,–,–,·
COc1cc(/C=C2/C(=O)NC(=O)N(c3ccc(C)cc3)C2=O)cc(OC)c1OC,–,–,–,–,–,–,·
O=[N+]([O-])c1ccc(N2CCNCC2)cc1N1CCCCC1,–,–,–,–,–,–,·
COC(=O)C1=C(C(=O)OC)C2OC1c1cc3ccccc3cc12,·,·,·,64.0,·,·,45.9
SMILES,GSTO1 inh,Fam108B inh,PME-1 primary,PRMT1 inh,PAD4 FP inh,RBBP9 inhibitor,PRMT1 inh conf
O=c1[nH]sc2cc(F)ccc12,·,·,·,72.7,·,–,68.9
CC(C)Nc1ccc(Nc2ccccc2)cc1,–,–,–,25.4,–,·,69.7
COc1ccc(N2C(=O)/C(=C/c3ccc(OC)c(OC)c3)C(=O)NC2=S)cc1,·,·,·,41.1,·,·,49.0
CNC(=O)CSP(=S)(OC)OC,·,·,·,32.2,·,·,28.7
Cn1cccc1/C=C1/C(=O)NC(=S)N(Cc2ccc(F)cc2)C1=O,–,–,–,26.8,–,–,64.7
CN1CCC(c2c[nH]c3ccccc23)C1 (configuration not stated),–,–,–,–,–,–,·
COC12CCC3(CC1C(C)(O)C(C)(C)C)[C@H]1Cc4ccc(OC5OC(C(=O)O)[C@@H](O)C(O)[C@H]5O)c5c4[C@@]3(CCN1CC1CC1)C2O5 (some centres not stated),·,·,·,–,–,·,·
CCOc1ccc(/C=C2/C(=O)NC(=O)N(CCc3ccc(F)cc3)C2=O)cc1,–,–,–,–,–,–,·
Cc1cc(OCc2ccc([N+](=O)[O-])cc2)c2c3c(c(=O)oc2c1)CCCC3,–,–,–,–,–,–,·
CCOC(=O)CNC(=O)N1Cc2cc(-c3ccccc3)ccc2-n2nncc2C1,·,·,·,–,·,·,·
Cc1cc(N2CCNC[C@H]2C)ccc1N1CC[C@@H](O)C1,·,·,·,51.0,·,·,–
CCCCN1C(=O)/C(=C/C=C/c2ccco2)C(=O)NC1=S,·,·,·,39.3,·,–,43.7
CC(=O)Nc1ccc(CC(=O)N2CCN(Cc3ccccc3)CC2)cc1,–,–,–,–,–,·,·
CNC(=O)Oc1ccc(-c2cn3cc(Cl)ccc3n2)cc1,–,–,–,–,–,–,·
COc1ccccc1-n1c(-c2ccc(C)cc2)nc2ccccc2c1=O,·,·,·,–,·,·,·
CCN(CC)C(=O)c1ccc(N(Cc2ccccc2)S(C)(=O)=O)cc1,·,·,·,–,·,·,·
CN1C(=O)NC(=O)/C(=C/c2ccc([N+](=O)[O-])s2)C1=O,–,–,–,31.1,–,–,57.6
CN(C)C(=S)SSC(=S)N(C)C,–,–,–,86.9,–,–,101.9
CN(C)[C@@H]1C(=O)C(C(N)=O)=C(O)[C@@]2(O)C(=O)C3=C(O)c4c(O)ccc(Cl)c4[C@@](C)(O)C3C[C@@H]12 (some centres not stated),·,·,·,27.0,·,–,–
CC1=NN(c2ccccc2)C(=O)C1/C=C1/C(=O)NC(=O)N(c2cccc(C)c2)C1=O (configuration not stated),·,·,·,·,·,–,·
O=C1C=C2c3ccccc3CC(C(=O)O)C2CC1 (configuration not stated),·,·,·,–,·,·,·
CCc1ccc(N2C(=O)NC(=O)/C(=C\C=C\c3ccco3)C2=O)cc1,–,–,–,27.5,–,–,–
CCC(=NCCC(c1ccccc1)c1ccccc1)c1c(O)[nH]c(=O)[nH]c1=O,–,–,–,–,–,–,·
Cc1cccc(N2CCc3c2nc2ccccc2c3N)c1,–,–,–,32.5!,–,–,–
O=C1NC(=O)N(Cc2ccc(F)cc2)C(=O)/C1=C\C=C\c1ccco1,–,–,–,–,–,–,·
O=[N+]([O-])c1ccc(N2CCCCCC2)c2nonc12,–,–,–,89.1,–,·,95.4
NC(=S)/N=C/c1c(O)[nH]c(=O)[nH]c1=O,–,–,–,34.4,–,–,–
Cc1cc(C)n2nc(SC(C)C(=O)N3CCC4(CC3)OCCO4)nc2n1 (configuration not stated),–,–,–,–,–,–,·
C=CCn1c(O)c(C=NCCCn2ccnc2)c(=O)[nH]c1=O,–,–,–,–,–,–,·
COc1ccc(-n2nnnc2C(c2ccccc2)N2CCC(n3c(=O)[nH]c4ccccc43)CC2)cc1 (configuration not stated),·,·,·,–,·,·,·
